mABHD4 FP: inhibits mouse alpha/beta hydrolase domain 4; 370,000 tested, 0.54% active; Q8VD66; purified mABHD4, FP-Rh probe fluorescence polarization; inhibition, % at 8.92 µM;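 active means inhibition exceeding the mean over every tested compound plus 3 SD, cut at about 30% in these data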;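 further: 0% = plate median of compound wells and 100% = S159A mutant with DMSO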
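Test system: mABHD4 protein; Read-out basis: % inhibition; Incubation: 45 min + 60 min at 25 °C; Repeats: single replicate; Technique: fluorescence polarization with parallel and perpendicular emission, 525/598 nm; Compound: 8.92 µM, single dose; Benchmarks: full inhibition S159A mutant plus DMSO, zero as sample-well median.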
SIAE inh: inhibitors of human sialic acid acetylesterase SIAE; 370,000 tested, 0.69% active; inhibition, % at 9.66 µM; SIAE FP-Rh probe binding, fluorescence polarization;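 active means inhibition above a cutoff: mean of compounds within the control limits plus 3 SD of those, cut at about 17% in these data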;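 further: 0% = plate median of compound wells and 100% = probe without SIAE protein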
TCR CD3 inh: inhibitors of human TCR-CD3 interaction | TAMRA-labeled TCR probe fluorescence, biochemical | inhibition, % at 9.4 µM | AID 651800 | 360,000 tested, 0.37% active; in the data active means inhibition above about 19%;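 further: recombinant mutant TCR 2C K166C tagged with TAMRA read by polarization; 0% = receptor in buffer alone and 100% = receptor with positive control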
Fam108B counter: counter-screen for RBBP9 inhibitors: inhibitors of mouse Fam108B | 300,000 tested, 0.33% active | inhibition, % at 9.51 µM | AID 1947 | recombinant Fam108B, FP-Rh probe fluorescence polarization;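 active means inhibition above the screen mean inhibition plus 3 SD, computed separately per campaign, cut at about 18% in these data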;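 further: inhibitors lower polarization as less probe binds the enzyme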
HTRA1 inh: HTRA1 (human) protease inhibition. AID 504803. 340,000 tested, 0.5% active. recombinant HTRA1, FP-rhodamine activity-based probe, fluorescence polarization. inhibition, % at 5.96 µM. Q92743; in the data active means inhibition above about 36%;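 further: 0% = enzyme with DMSO and 100% = wells lacking enzyme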
Target sequence (Q92743 whole entry, looked up): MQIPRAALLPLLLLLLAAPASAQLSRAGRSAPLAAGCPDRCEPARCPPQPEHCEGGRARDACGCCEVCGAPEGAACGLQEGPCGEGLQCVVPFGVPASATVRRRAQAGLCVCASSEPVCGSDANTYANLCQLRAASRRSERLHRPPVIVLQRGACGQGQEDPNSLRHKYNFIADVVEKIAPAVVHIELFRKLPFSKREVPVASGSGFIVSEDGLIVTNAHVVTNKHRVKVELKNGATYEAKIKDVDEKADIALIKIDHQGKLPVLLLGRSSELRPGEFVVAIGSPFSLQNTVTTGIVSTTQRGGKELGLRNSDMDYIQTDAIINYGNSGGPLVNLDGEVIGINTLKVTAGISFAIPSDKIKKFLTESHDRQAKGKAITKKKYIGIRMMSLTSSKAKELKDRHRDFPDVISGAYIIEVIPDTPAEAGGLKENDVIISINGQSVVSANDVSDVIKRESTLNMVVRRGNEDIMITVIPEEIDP
PME-1 inh: PME-1 (human) inhibition; 320,000 tested, 0.53% active; Q9Y570; inhibition, % at 5.9 µM; AID 2130; recombinant PME-1, FP-Rh probe fluorescence polarization;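 active means inhibition above the campaign mean of all compounds plus 3 SD, cut at about 26% in these data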;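 further: competitive labeling of PME-1 active site by serine hydrolase directed probe; 0% = PME-1 with DMSO and 100% = wells lacking PME-1 enzyme; inhibitors block probe labeling so polarization falls and inhibition rises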
An asterisk follows results filed as active; / = not tested or not shown. Only some compounds are listed: those with a hit (about 1.8% of all), similar ones and a draw of the others.

SMILES	mABHD4 FP	SIAE inh	TCR CD3 inh	Fam108B counter	HTRA1 inh	PME-1 inh
CN(CCO)c1ccc(C=NNc2ccc([N+](=O)[O-])cc2S(=O)(=O)Nc2ccccc2C(=O)O)cc1	46.1*	2.6	1.0	/	/	/
N=c1oc2cc(O)ccc2cc1C(=O)Nc1ccccn1	/	/	/	-0.7	/	-4.5
COc1ccccc1NC(=O)c1cc2ccc(O)cc2o/c1=N\O	16.1	-5.4	-7.2	15.7	-1.7	27.4*
O=C(N/N=C/c1ccco1)c1cccc(N2Cc3ccccc3C2)c1	-0.9	-1.9	24.5*	-4.2	10.4	-0.6
COc1ccc(C(=O)c2oc3ccc(OC)cc3c2N)cc1	3.9	6.1	-2.2	8.7	-2.9	33.0*
NC(=S)NN=C1c2cc(Cl)ccc2-c2c1cc(Cl)cc2[N+](=O)[O-]	/	/	/	/	1.6	/
O=[N+]([O-])c1ccc(CN2CC(N3CCN(CC4CC4)CC3)CS2(=O)=O)cc1 (configuration not stated)	-0.9	4.0	-0.2	/	3.2	/
N#Cc1ccccc1Cn1c(=O)n(-c2ccc(CC(=O)NCc3ccco3)cc2)c(=O)c2sccc21	-0.4	3.9	2.0	-0.7	-1.6	37.3*
COc1cc(-n2c(C)nc3cc(C(=O)N4CCCCC4)ccc32)cc(OC)c1OC	-12.7	-16.2	/	/	/	/
O=C1/C(=C/Nc2ccc3c(c2)OCO3)CCc2ccccc21	20.2	5.3	4.2	12.1	8.4	30.3*
COc1ccc(Cl)cc1C(=O)NC(=S)Nc1nc(C)cc(C)n1	-1.9	-1.1	-7.7	1.0	5.7	5.1
CCCCn1c(=O)[nH]c2nc3cc(NC(C)=O)ccc3nc2c1=O	2.1	0.3	-4.3	2.1	-3.3	4.2
O=C(C(=O)N1CCC(CNS(=O)(=O)c2ccc(C(F)(F)F)cc2)CC1)c1cc2ccccc2o1	-1.8	-3.6	-1.6	/	/	/
Oc1nc(Nc2ccccc2)sc1/C=C1\C=Nc2ccccc21	14.7	-11.6	-2.9	14.3	-13.2	44.4*
COc1ccc(/C=N/Nc2cc(C)nc(-n3nc(C)cc3C)n2)c(OC)c1	8.5	3.2	3.5	2.4	1.2	54.3*
COc1ccc(N=Nc2nc(-c3ccccc3)c(-c3ccccc3)[nH]2)cc1	-43.8	6.9	2.7	9.7	6.0	28.3*
N#C/C(=C/c1ccc(N2CCOCC2)o1)c1ccc(Cl)cc1	3.1	8.9	-1.4	21.0*	7.6	0.5
O=C(Nc1ccc(N2CCOCC2)cc1)c1csc([C@H]2C[C@H](O)[C@@H](CO)O2)n1	3.2	5.5	4.1	/	/	/
COC(=O)[C@]1(CNC(C)=O)CC(=O)N(Cc2ccc(Cl)cc2)[C@@H]1c1ccc(OC)cc1	-4.8	-3.3	/	/	/	/
CCN(CC)S(=O)(=O)c1ccc(Cl)c(NC(=O)COC(=O)c2ccc(O)cc2)c1	-17.0	-7.0	-3.2	0.3	-9.0	29.0*
COc1ccc(N=Nc2cc(OC)c(N)cc2OC)cc1	5.0	7.5	2.2	/	17.7	/
CN(C(=O)c1ccc(S(=O)(=O)N2CCCC2)cc1)C1CCCCC1	3.2	-4.1	-2.0	-2.7	3.2	1.2
CCS(=O)(=O)c1ccc(N=Nc2ccc(O)c3ncccc23)c(OC)c1	21.9	4.3	-2.5	/	47.4*	/
COc1ccc(-c2cc(C(F)(F)F)n3nc(C(=O)Nc4cc(C)on4)cc3n2)cc1OC	3.2	18.1*	0.6	-1.6	8.1	-6.8
Cc1cc(Nc2ccc(O)cc2)ccc1N	/	/	/	/	/	35.5*
COc1ccc(N(CC(=O)N2CCN(c3ccc(F)cc3)CC2)S(=O)(=O)c2c(C)noc2C)cc1	5.0	17.0	-4.9	1.8	-6.6	-5.5
O=C(CCC1CCCCC1)NCCS(=O)(=O)N1CCN(c2ccc(F)cc2)CC1	-3.7	2.5	-9.3	0.7	1.8	2.9
Cc1ccc(S(=O)(=O)NCc2ccncc2)cc1	-1.0	2.5	4.4	-2.7	0.3	6.9
CS(=O)(=O)N[C@@H]1C[C@@H]2O[C@@H](CO)CC[C@@H]2O[C@@H]1CCc1ccc(-c2ccccc2F)cc1	-6.8	-0.1	/	/	/	/
COc1ccccc1-c1nnc(Nc2nc3c(OC)cccc3s2)o1	5.2	-2.4	-6.0	8.2	5.4	31.1*
